Screens: PubChem, The Scripps Research Institute Molecular Screening Center
Shown are actives, neighbours in structure and some others; about 2% of the full set was active somewhere.
PAD4 FP inh – blocks human protein arginine deiminase 4 | Q9UM07 | recombinant PAD4, RCA probe fluorescence polarization | inhibition, % at 6.36 µM | 0.41% of 330,000 active | AID 485272;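 active = percent inhibition above a cutoff equal to the mean of all tested compounds plus 3 SD, cut at about 15% in these data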;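 note: 0% = PAD4 with RCA probe and DMSO and 100% = probe without PAD4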
TDP2 inh – TDP2 (human) inhibition, absorbance primary screen; O95551; recombinant TDP2, T5PNP hydrolysis, p-nitrophenol absorbance 415 nm; inhibition, % at 12.8 µM; 0.34% of 370,000 active; AID 720702;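 active = inhibition above the mean of all tested compounds plus 3 SD, set per campaign, cut at about 25% in these data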;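 note: 0% = DMSO with enzyme and 100% = buffer with substrate but no TDP2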
Target sequence (O95551 whole entry, looked up): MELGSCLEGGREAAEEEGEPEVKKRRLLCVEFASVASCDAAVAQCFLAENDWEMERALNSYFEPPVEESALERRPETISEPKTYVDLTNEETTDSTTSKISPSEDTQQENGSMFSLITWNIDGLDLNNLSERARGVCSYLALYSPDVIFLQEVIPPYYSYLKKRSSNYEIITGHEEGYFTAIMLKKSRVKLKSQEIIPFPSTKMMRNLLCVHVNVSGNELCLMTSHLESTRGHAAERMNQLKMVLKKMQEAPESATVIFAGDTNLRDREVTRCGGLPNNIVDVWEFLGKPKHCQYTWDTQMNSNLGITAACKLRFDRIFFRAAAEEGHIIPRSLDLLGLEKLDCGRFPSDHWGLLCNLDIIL
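System: recombinant human TDP2 / Amount: 120 nM TDP2 per well / Also added: 5 mM T5PNP chromogenic substrate / Doses: 12.8 µM single point, 1% DMSO / Incubation: 2 h at 37 °C / Detection: p-Nitrophenol epi absorbance / Evaluation: % inhibition relative to enzyme-containing and enzyme-free wells / Repeats: singlicate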
HTRA1 inhibitor – blocks human HTRA1 serine peptidase; recombinant HTRA1, FP-rhodamine activity-based probe, fluorescence polarization; inhibition, % at 5.96 µM; AID 504803; 0.5% of 340,000 active; in the data active = inhibition above about 36%;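 note: 0% = enzyme with DMSO and 100% = wells lacking enzyme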
TCR CD3 inh – blocks the human TCR-CD3 interaction; TAMRA-labeled TCR probe fluorescence, biochemical; inhibition, % at 9.4 µM; 0.37% of 360,000 active; AID 651800; in the data active = inhibition above about 19%;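 note: recombinant mutant TCR 2C K166C tagged with TAMRA read by polarization; 0% = receptor in buffer alone and 100% = receptor with positive control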
mABHD4 FP – inhibits mouse alpha/beta hydrolase domain 4 | purified mABHD4, FP-Rh probe fluorescence polarization | inhibition, % at 8.92 µM | 0.54% of 370,000 active | AID 720543;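 active = inhibition exceeding the mean over every tested compound plus 3 SD, cut at about 30% in these data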;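 note: 0% = plate median of compound wells and 100% = S159A mutant with DMSO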
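system = mouse ABHD4 enzyme, wild type | medium = HEPES pH 7.0, NaCl, Pluronic buffer | also added = FP-Rh probe | incubation = Enzyme–compound pre-incubation 45 min, then probe 60 min, both 25 °C | technique = fluorescence polarization, excitation 525 nm, emission 598 nm, BODIPY TMR filters | controls = S159A mutant high control, sample median low control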
SIAE primary – human SIAE inhibition, primary screen | Q9HAT2 | AID 1053197 | 0.69% of 370,000 active | inhibition, % at 9.66 µM | SIAE FP-Rh probe binding, fluorescence polarization;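 active = inhibition above a cutoff: mean of compounds within the control limits plus 3 SD of those, cut at about 17% in these data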;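 note: 0% = plate median of compound wells and 100% = probe without SIAE protein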
SIAE confirm – confirmation of human SIAE inhibitors. shares compounds with SIAE primary. SIAE FP-Rh activity-based probe, fluorescence polarization. inhibition, % at 9.66 µM. 13% of 2,300 active;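 active = mean inhibition of the replicates above the hit cutoff set in the primary screen, cut at about 17% in these data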;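 note: 0% = SIAE with DMSO and probe and 100% = probe without SIAE; inhibitors lower polarization as more probe stays unbound to SIAE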
Active calls of the source: *; nt = no result shown.

SMILES	PAD4 FP inh	TDP2 inh	HTRA1 inhibitor	TCR CD3 inh	mABHD4 FP	SIAE primary	SIAE confirm
CC(C)(C)C(c1nc2ccccc2[nH]1)n1c(-c2cccc(S(C)(=O)=O)c2)nc2ccccc21 (centres undefined)	nt	-5	nt	7	-2	-11	nt
CCOC(=O)C1(C)CCCCN1C(=O)c1ccnc(Cl)c1 (centres undefined)	nt	5	nt	7	-2	2	nt
COC(=O)C1=C(C)N(Cc2cccnc2)C(=O)/C1=C\c1sccc1C	2	9	-4	0	1	4	nt
Cc1cccc(NC(=S)N/N=C/c2c[nH]c3ccccc23)c1	-4	2	25	1	8	32*	28*
C=CCn1c(=S)[nH]c2scc(-c3ccc(C)o3)c2c1=O	-8	5	-4	6	-6	6	nt
COCCN(Cc1ccc(C)cc1)C(=O)[C@H]1O[C@@H](n2cnc(C(N)=O)n2)[C@H](O)[C@@H]1O	nt	6	nt	-7	-8	21*	20*
COc1ccc(OC)c(NC(=O)CSc2nc3[nH]c(=O)cc(O)c3s2)c1	4	3	-3	6	16	19*	-3
N#Cc1cccc(NC(=O)CSc2ccc3c4c(cccc24)C(=O)c2ccccc2-3)c1	7	12	2	4	8	57*	48*
Fc1ccc(CSc2ncnc3scc(-c4ccccc4)c23)cc1	-1	-9	-22	-7	-17	-8	nt
COc1ccc(-c2[nH]c(-c3cccc(OC)c3)nc2SCC(=O)NC2CCCC2)cc1	-5	-4	-10	0	22	24*	2
O=C1C[C@H](c2ccc3ccccc3c2)N=C2N1/C(=C\c1ccccc1)[C@@H](c1ccccc1C(F)(F)F)N2Cc1ccc2c(c1)OCO2	nt	9	nt	nt	3	0	nt
O=C(COC(=O)Cc1ccc(F)cc1)Nc1ccc2[nH]c(=O)[nH]c2c1	1	6	1	8	1	18*	2
COC(=O)c1cn(C)c2ccc(S(=O)(=O)N(C)C3CCCCC3)cc2c1=O	nt	-9	3	-6	4	20*	-4
O=C1CCCCC1Nc1ccc([N+](=O)[O-])cc1 (centres undefined)	nt	-8	5	6	2	-4	nt
COc1ccc2nc(SCc3cnc(C)nc3N)[nH]c2c1	5	19	1	4	10	19*	-4
O=C(CSc1nnc(SCc2ccc(Cl)cc2)s1)N/N=C/c1c[nH]c2ccccc12	3	13	-5	1	5	0	nt
COc1cc(Cc2nccc3cc(OC)c(OC)cc23)c(NC(C)=O)cc1OC	1	1	7	-5	-1	-1	nt
CC#CCCCC(=O)Nc1ccccc1C(=O)O	-7	10	4	7	-2	19*	3
CC(CCc1ccccc1)NC(=O)COC(=O)c1ccc([N+](=O)[O-])cc1 (centres undefined)	2	15	-3	-6	4	-2	nt
Cn1c(=O)[nH]c(=O)c2c1nc(N1CCOCC1)n2CC(=O)c1ccccc1	-1	2	4	0	-5	-3	nt
Cc1ncc(CO)c(/C=N/NC(=S)Nc2ccc(C(C)C)cc2)c1O	-3	5	29	14	11	18*	15
COc1cc(CNc2cccc3[nH]c(C(F)(F)F)nc23)cc(OC)c1	-9	-1	-10	-5	3	18*	8
COc1ccc2c(c1)-c1c(ssc1=S)C(C)(C)N2C(=O)CSC1=NCCS1	6	0	14	-3	29	8	nt
COc1ccccc1CNC(=O)COC(=O)c1ccc(C)s1	5	-6	-4	5	4	23*	4
CCNc1nc(NCC)nc(N/N=C/c2ccc(O)c(O)c2)n1	-1	-3	32	8	13	18*	2
SMILES	PAD4 FP inh	TDP2 inh	HTRA1 inhibitor	TCR CD3 inh	mABHD4 FP	SIAE primary	SIAE confirm
CC(=O)OCCC(NS(=O)(=O)OCC(Cl)(Cl)Cl)c1ccccc1 (centres undefined)	-3	-8	-4	-4	11	-4	nt
CCOC(=O)c1cc(-c2ccccc2)sc1NC(=O)c1ccc(OC)cc1	-1	nt	nt	nt	nt	nt	nt
C=CCOc1ccccc1CNc1ccccc1C	1	7	9	-3	9	20*	2
CC1=C(C(=O)N(C(C)C)C(C)C)CC(CC(=O)NCc2ccco2)C(=O)N1CCCN1CCCC1=O (centres undefined)	nt	-12	nt	3	7	-2	nt
COc1ccc(S[C@]2(C(=O)N(C)C)CC(=O)N(c3ccccc3)[C@@H]2c2ccc(OC)cc2)cc1	nt	-8	nt	nt	-6	3	nt
O=C(/C=C/NNC(=O)c1ccc(Cl)cc1)c1ccccc1	2	-7	24	12	1	6	nt
Cc1nc(N2CCN(c3ccccn3)CC2)c2c(C)c(C(=O)Nc3c(F)cc(F)cc3Br)sc2n1	-5	-6	-36	-1	-11	-7	nt
Cc1ccc(NC(=S)NNC(=S)Nc2ccc(C)cc2C)cc1	3	3	-7	-3	11	18*	5
Cc1c(/C=N/NC(=O)c2ccccc2O)c2ccccn2c1C(=O)c1ccc(F)cc1	-5	-6	10	2	6	37*	-2
CC(=O)N1c2ccc(S(=O)(=O)NCc3ccccc3Cl)cc2CC1C (centres undefined)	-9	12	3	7	7	18*	3
CCOC(=O)/C=C/C(=O)Nc1ccc(S(=O)(=O)Nc2cc(OC)nc(OC)n2)cc1	nt	8	1	1	-1	-3	nt
Cc1nc2sc(C(=O)NC3CC3)c(N)c2c(C)c1Cl	nt	-1	nt	nt	3	3	nt
COc1ccc(CNC(=O)[C@@H](Cc2ccccc2)NC(=O)CC[C@H]2O[C@@H](n3ccc(=O)[nH]c3=O)[C@H](O)[C@@H]2O)cc1	nt	0	nt	1	6	7	nt
Cc1cc(C(=O)O)ccc1-n1c(C)ccc1C	9	nt	nt	nt	nt	nt	nt
CCCCn1cnc2cc(NCc3cccc(OC)c3O)ccc21	1	10	12	2	14	1	nt
CCCCNC(=O)CCC(=O)Nc1ccc2nc(N3CCOCC3)cc(C)c2c1	0	1	-5	-3	-1	24*	-1
COc1ccc2c(c1)-c1nc(NC(=O)c3ccco3)sc1CC2	-2	-9	-23	2	-9	19*	-10
Cc1ccc(NC(=O)CN(C)C(=O)c2ccccc2OCc2c(C)noc2C)cc1	0	8	4	-15	-5	-9	nt
CCOC(=O)N1CCN(S(=O)(=O)c2ccc(C)c(C(=O)NC3CCCCC3)c2)CC1	-2	21	10	4	4	19*	-6
CC(=O)c1cccc(N(C(=O)c2ccco2)C(C(=O)NC2CCCCC2)c2ccc(C)o2)c1 (centres undefined)	-3	-8	2	-2	-1	19*	-8
